Assay results taken from ChEMBL document CHEMBL1146380, “Synthesis, antimicrobial activity, and QSAR studies of furan-3-carboxamides” (2007).
Values after ≈ are worked out from the molar mass of the structure shown. Active and inactive are the calls of the source. No cut-off for these calls is given here.

Columns and labels:
[1] = system: Fusarium solani; test: Antimicrobial activity against Fusarium solani isolate by broth microdilution method; assay type: functional
[2] = system: Aspergillus niger; test: Antimicrobial activity against Aspergillus niger isolate by broth microdilution method; assay type: functional
[3] = system: Aspergillus flavus; test: Antimicrobial activity against Aspergillus flavus isolate by broth microdilution method; assay type: functional
[4] = system: Staphylococcus aureus; test: Antimicrobial activity against Staphylococcus aureus ATCC 25923 by broth microdilution method; assay type: functional; details: for MBC: read-out: MFC
Outline: (§1)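 Bacteria grown overnight on Mueller–Hinton agar. Colonies were suspended in saline to McFarland turbidity (about 10^8 cfu/mL), diluted 1:100 in saline, then 1:20 in Mueller–Hinton broth, giving 5 · 10^4 cfu/mL per well. DMSO-dissolved compound was tested in twofold dilutions from 320 to 1.25 at 35 °C for 24 h. MIC was the lowest concentration with no visible turbidity (M7-A4). Bactericidal concentration was read by subculturing clear wells on Mueller–Hinton agar.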

[5] = system: Aspergillus fumigatus; test: Antimicrobial activity against Aspergillus fumigatus isolate by broth microdilution method; assay type: functional
[6] = system: Saccharomyces cerevisiae; test: Antimicrobial activity against Saccharomyces cerevisiae ATCC 2601 by broth microdilution method; assay type: functional
Outline: (§2)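 Organism grown on potato dextrose agar, with turbidity-standardized inoculum in RPMI 1640 broth (M27-A2). DMSO-dissolved compound was tested in twofold dilutions from 320 to 1.25 at 35 °C, incubated up to 72 h, in duplicate. MIC was the lowest concentration with no visible growth. Cidal concentration was read by subculturing 20 µL from clear wells on Sabouraud dextrose agar, incubated for the same period.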

[7] = system: Cryptococcus deneoformans; test: Antimicrobial activity against Cryptococcus neoformans var.neoformans serotype D ATCC 28952 by broth microdilution method; assay type: functional; outline: as §2
[8] = system: Pseudomonas aeruginosa; test: Antimicrobial activity against Pseudomonas aeruginosa ATCC 27853 by broth microdilution method; assay type: functional; outline: as §1
[9] = Antimicrobial activity against Salmonella setubal ATCC 19196 by broth microdilution method; assay type: functional, Salmonella enterica subsp. enterica serovar Setubal; details: Salmonella enterica; outline: as §1
[10] = system: Candida albicans; test: Antimicrobial activity against Candida albicans ATCC 44373 by broth microdilution method; assay type: functional
Outline: (§3)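 Yeasts grown on potato dextrose agar. Inoculum was standardized by McFarland turbidity as for bacteria, into RPMI 1640 broth (M27-A2). DMSO-dissolved compound was tested in twofold dilutions from 320 to 1.25 at 35 °C for 24 h, in duplicate. MIC was the lowest concentration completely inhibiting visible growth. Fungicidal concentration was read by subculturing 20 µL from clear wells on Sabouraud dextrose agar at 35 °C.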

[11] = system: Prototheca zopfii; test: Antimicrobial activity against Prototheca zopfii by broth microdilution method; assay type: functional; outline: as §2
[12] = system: Rhizopus arrhizus; test: Antimicrobial activity against Rhizopus oryzae isolate by broth microdilution method; assay type: functional
[13] = system: Sporothrix schenckii; test: Antimicrobial activity against Sporothrix schenckii ATCC 1146 by broth microdilution method; assay type: functional
[14] = system: Scedosporium boydii; test: Antimicrobial activity against Pseudallescheria boydii isolate by broth microdilution method; assay type: functional
[15] = system: Klebsiella pneumoniae; test: Antimicrobial activity against Klebsiella pneumoniae ATCC 1003 by broth microdilution method; assay type: functional; details: for MBC: read-out: MFC; outline: as §1
[16] = system: Escherichia coli; test: Antimicrobial activity against Escherichia coli ATCC 25922 by broth microdilution method; assay type: functional; outline: as §1
[17] = system: Nakaseomyces glabratus; test: Antimicrobial activity against Candida glabrata […] by broth microdilution method; assay type: functional; outline: as §3
[18] = system: Candida dubliniensis; test: Antimicrobial activity against Candida dubliniensis CBS 7987 by broth microdilution method; assay type: functional; outline: as §3
[19] = system: Aspergillus terreus; test: Antimicrobial activity against Aspergillus terreus isolate by broth microdilution method; assay type: functional

Row | SMILES | MIC [1] | MIC [2] [µg/mL] | Activity [3] | MIC [3] [µg/mL] | MIC [4] [µg/mL] | MBC [4] [µg/mL] | MIC [5] [µg/mL] | MIC [6] [µg/mL] | MFC [7] [µg/mL] | MIC [7] [µg/mL] | MIC [8] [µg/mL] | MIC [9] [µg/mL] | MIC [10] [µg/mL] | MIC [11] [µg/mL] | MIC [12] [µg/mL] | MIC [13] [µg/mL] | MIC [15] [µg/mL] | MIC [16] [µg/mL] | MIC [17] [µg/mL] | MIC [18] [µg/mL] | further results
1 | CN(C)c1ccc(CNC(=O)c2ccoc2)cc1 | inactive | 320 (≈ 1310 µM) | inactive | 320 (≈ 1310 µM) | 80 (≈ 327 µM) | 80 (≈ 327 µM) | 320 (≈ 1310 µM) | 160 (≈ 655 µM) | 320 (≈ 1310 µM) | 160 (≈ 655 µM) | 160 (≈ 655 µM) | 320 (≈ 1310 µM) | 80 (≈ 327 µM) | 320 (≈ 1310 µM) | 320 (≈ 1310 µM) | 320 (≈ 1310 µM) | 160 (≈ 655 µM) | 160 (≈ 655 µM) | 80 (≈ 327 µM) | 80 (≈ 327 µM) | Activity [2]: inactive; Activity [5]: inactive; Activity [6]: inactive; MBC [8]: 160 µg/mL (≈ 655 µM); MBC [9]: 320 µg/mL (≈ 1310 µM); MFC [10]: 160 µg/mL (≈ 655 µM); Activity [11]: inactive; Activity [12]: inactive; Activity [13]: inactive; MFC [14]: 320 µg/mL (≈ 1310 µM); MIC [14]: 40 µg/mL (≈ 164 µM); MBC [15]: 160 µg/mL (≈ 655 µM); Activity [16]: inactive; MFC [17]: 160 µg/mL (≈ 655 µM); MFC [18]: 160 µg/mL (≈ 655 µM); Activity [19]: inactive
2 | O=C(Nc1ccccc1O)c1ccoc1 | 320 µg/mL (≈ 1570 µM) | 320 (≈ 1570 µM) | inactive | 320 (≈ 1570 µM) | 20 (≈ 98.4 µM) | 320 (≈ 1570 µM) | 160 (≈ 787 µM) | 160 (≈ 787 µM) | 20 (≈ 98.4 µM) | 5 (≈ 24.6 µM) | 10 (≈ 49.2 µM) | 160 (≈ 787 µM) | 160 (≈ 787 µM) | 40 (≈ 197 µM) | 320 (≈ 1570 µM) | 320 (≈ 1570 µM) | 20 (≈ 98.4 µM) | 160 (≈ 787 µM) | 160 (≈ 787 µM) | 80 (≈ 394 µM) | Activity [1]: inactive; MFC [2]: 320 µg/mL (≈ 1570 µM); MFC [5]: 320 µg/mL (≈ 1570 µM); MFC [6]: 160 µg/mL (≈ 787 µM); MBC [8]: 160 µg/mL (≈ 787 µM); MBC [9]: 320 µg/mL (≈ 1570 µM); MFC [10]: 320 µg/mL (≈ 1570 µM); MFC [11]: 80 µg/mL (≈ 394 µM); MFC [12]: 320 µg/mL (≈ 1570 µM); MFC [13]: 320 µg/mL (≈ 1570 µM); MFC [14]: 160 µg/mL (≈ 787 µM); MIC [14]: 160 µg/mL (≈ 787 µM); MBC [15]: 320 µg/mL (≈ 1570 µM); MBC [16]: 320 µg/mL (≈ 1570 µM); MFC [17]: 160 µg/mL (≈ 787 µM); MFC [18]: 160 µg/mL (≈ 787 µM); Activity [19]: inactive; MIC [19]: 320 µg/mL (≈ 1570 µM)
3 | C[C@@H]1[C@H](O)[C@@H](C)/C=C/C=C/C=C/C=C/C=C/C=C/C=C/[C@H](O[C@@H]2O[C@H](C)[C@@H](O)[C@H](N)[C@@H]2O)C[C@@H]2O[C@](O)(C[C@@H](O)C[C@@H](O)[C@H](O)CC[C@@H](O)C[C@@H](O)CC(=O)O[C@H]1C)C[C@H](O)[C@H]2C(=O)O [AMPHOTERICIN B] | 1 µg/mL (≈ 1.08 µM) | 1 (≈ 1.08 µM) |  | 1 (≈ 1.08 µM) |  |  | 1 (≈ 1.08 µM) |  |  |  |  |  |  | 0.5 (≈ 0.541 µM) | 1 (≈ 1.08 µM) | 0.5 (≈ 0.541 µM) |  |  |  |  | MIC [14]: 4 µg/mL (≈ 4.33 µM); MIC [19]: 2 µg/mL (≈ 2.16 µM)
4 | O=C(Nn1cnnc1)c1ccoc1 | 320 µg/mL (≈ 1800 µM) | 320 (≈ 1800 µM) | inactive |  | 320 (≈ 1800 µM) | 320 (≈ 1800 µM) | 320 (≈ 1800 µM) | 80 (≈ 449 µM) | 40 (≈ 225 µM) | 10 (≈ 56.1 µM) | 40 (≈ 225 µM) | 160 (≈ 898 µM) | 40 (≈ 225 µM) | 80 (≈ 449 µM) | 320 (≈ 1800 µM) | 320 (≈ 1800 µM) | 320 (≈ 1800 µM) | 160 (≈ 898 µM) | 40 (≈ 225 µM) | 40 (≈ 225 µM) | Activity [1]: inactive; MFC [5]: 320 µg/mL (≈ 1800 µM); MFC [6]: 160 µg/mL (≈ 898 µM); MBC [8]: 160 µg/mL (≈ 898 µM); MBC [9]: 320 µg/mL (≈ 1800 µM); MFC [10]: 40 µg/mL (≈ 225 µM); MFC [11]: 320 µg/mL (≈ 1800 µM); Activity [12]: inactive; Activity [13]: inactive; Activity [14]: inactive; Activity [15]: inactive; MBC [16]: 320 µg/mL (≈ 1800 µM); MFC [17]: 80 µg/mL (≈ 449 µM); MFC [18]: 40 µg/mL (≈ 225 µM); MFC [19]: 320 µg/mL (≈ 1800 µM); MIC [19]: 320 µg/mL (≈ 1800 µM)
5 | OC(Cn1cncn1)(Cn1cncn1)c1ccc(F)cc1F [FLUCONAZOLE] |  |  |  |  |  |  |  | 1 (≈ 3.27 µM) |  | 2 (≈ 6.53 µM) |  |  | 4 (≈ 13.1 µM) |  |  |  |  |  | 8 (≈ 26.1 µM) | 2 (≈ 6.53 µM) | 
6 | C[C@@H](O)[C@H]1C(=O)N2C(C(=O)O)=C(SCCNC=N)C[C@H]12 [IMIPENEM ANHYDROUS] |  |  |  |  | 0.06 (≈ 0.2 µM) |  |  |  |  |  | 2 (≈ 6.68 µM) | < 4 |  |  |  |  | < 4 | 0.06 (≈ 0.2 µM) |  |  | 
